This is an account of results in ChEMBL document CHEMBL5036324 (J Med Chem, 2021).

SMILES strings stand for the structures. Activity calls are given as the source filed them. No cut-off for these calls is given here.

For data set [1], the target named is T1, TLR7 and TLR8 (Homo sapiens) (UniProt Q9NYK1+Q9NR97). Kind of data set: Agonist activity at human TLR7/8 expressed in human PBMC cells assessed as induction of G-CSF production by measuring concentration required to induce maximal response incubated for 12 hrs by multiplexed immunoassay. The format is cell-based. The settings on record: filed as agonist. Put shortly: (§1)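 Healthy-volunteer PBMCs from a single donor were isolated by Ficoll−Hypaque gradient and plated at 2.0 × 10⁶ cells/mL. They were stimulated for 12 h with escalating compound concentrations. Supernatants were assayed in duplicate on a 41-analyte magnetic bead cytokine/chemokine panel read by Luminex. EC_max is the concentration giving maximal cytokine induction.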

Data set [2] can be described thus: Toxicity in BALB/c mouse implanted with mouse CT26 cells assessed as decrease in body weight at 1.2 g, ip administered on day 4 in combination with anti-PD-1 antibodies measured after 4 days. The format is organism-based. The settings on record: in vivo, 96 h, time 4 day. Put shortly: (§2)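 CT26 subcutaneous tumor-bearing BALB/c mice (n = 5) were treated from 100 mm³ tumor volume. TLR7/8 agonist was given ip once weekly, alone or with anti-PD-1 antibody (200 μg ip, twice weekly). Body weight was tracked over the treatment period and reported as mean ± SEM.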

For data set [3], the target named is T1, TLR7 and TLR8 (Homo sapiens). Briefly: Agonist activity at human TLR7/8 expressed in human PBMC cells assessed as induction of MIP-1alpha production by measuring concentration required to induce maximal response incubated for 12 hrs by multiplexed immunoassay. The conditions noted are these: filed as agonist. The format is cell-based. Put shortly:
as §1

In data set [4] the target is hERG (KCNH2) (Homo sapiens, UniProt Q12809). Kind of data set: Inhibition of hERG expressed in HEK293 cells at 3 uM relative to control. The format is cell-based. The settings on record: HEK293 cells expressing hERG. (hERG is a cardiac potassium channel; its block is linked to QT prolongation.)
In data set [5] the target is T1, TLR7 and TLR8 (Homo sapiens). Briefly: Agonist activity at human TLR7/8 expressed in human PBMC cells assessed as induction of TNFalpha production by measuring concentration required to induce maximal response incubated for 12 hrs by multiplexed immunoassay. The conditions noted are these: filed as agonist. The format is cell-based. The method in brief:
as §1

The test system of data set [6] is CT26. Kind of data set: Antitumor immunity against mouse CT26 cells implanted in BALB/c mouse assessed as increase in infiltration of CD8+ T cytotoxic lymphocytes at 25 ug, ip administered once a week with anti-PD-1 antibody for 23 days by flow cytometry analysis. The conditions noted are these: dose 25.0 µg, time 23.0 day. The data set is classed as functional, organism-based. Put shortly:
(§3)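 CT26-bearing BALB/c mice (n = 5) were treated ip once weekly with agonist, alone or with anti-PD-1 (200 μg, twice weekly). Tumours were harvested 23 days after implantation, enzymatically and mechanically dissociated into single cells, and stained for surface markers plus intracellular FoxP3 after fixation/permeabilisation. Cells were gated within CD45⁺ for CD11c⁺ DCs, CD11b⁺F4/80⁺MHCII⁺ (M1), CD206⁺ (M2), CD3/CD4/CD8, and CD4⁺CD25⁺FoxP3⁺ Treg, then analysed by flow cytometry.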

Data set [7] addresses T1, TLR7 and TLR8 (Homo sapiens). Briefly: Agonist activity at human TLR7/8 expressed in human PBMC cells assessed as induction of IP-10 production by measuring concentration required to induce maximal response incubated for 12 hrs by multiplexed immunoassay. The settings on record: filed as agonist. The data set is classed as cell-based. The method in brief:
as §1

For data set [8] the target is unchanged. Briefly: Agonist activity at human TLR7/8 expressed in human PBMC cells assessed as induction of IL-6 production by measuring concentration required to induce maximal response incubated for 12 hrs by multiplexed immunoassay. The data set is classed as cell-based. The conditions noted are these: filed as agonist. Put shortly: as §1
The subject of data set [9] is CT26. Briefly: Antitumor immunity against mouse CT26 cells implanted in BALB/c mouse assessed as increase in infiltration of CD4+ TH1 cells at 25 ug, ip administered once a week for 23 days by flow cytometry analysis. The format is functional, organism-based. The settings on record: dose 25.0 µg, time 23.0 day. The method in brief: as §3
Data set [10] has as its system CT26. Kind of data set: Antitumor activity against mouse CT26 cells implanted in BALB/c mouse assessed as fold increase in infiltration of CD11c+ in tumor cells at 25 ug, ip administered once a week for 23 days by flow cytometry analysis relative to R848. The data set is classed as functional. The settings on record: dose 25 µg; time 23 day. Put shortly: as §3
(In flow cytometry, cells or beads pass a laser one at a time.)

In data set [11] the test system is CT26. Briefly: Antitumor immunity against mouse CT26 cells implanted in BALB/c mouse assessed as increase in infiltration of CD4+ TH1 cells at 25 ug, ip administered once a week with anti-PD-1 antibody for 23 days by flow cytometry analysis. The data set is classed as functional, organism-based. The conditions noted are these: dose 25.0 µg, time 23.0 day. Put shortly: as §3

The test system of data set [12] is CT26. Kind of data set: Antitumor activity against mouse CT26 cells implanted in BALB/c mouse assessed as tumor growth inhibition at 50 ug, ip administered once a week in presence of anti-PD-1 antibodies and measured every 3 days for 23 days relative to control. The data set is classed as functional. The settings on record: dose 50 µg; time 23 day. The method in brief: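 Subcutaneous CT26 tumours were grown in BALB/c mice, with cells cultured in DMEM/10% FBS. At a mean tumour size of 100 mm³, mice were randomised (n = 5/group). Agonist was given ip once weekly; anti-PD-1 or IgG isotype was given ip at 200 μg twice weekly. Tumour volume (V = 1/2ab²) was measured every 3 days. Mice were euthanised at 2000 mm³.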

The target of data set [13] is T1, TLR7 and TLR8 (Homo sapiens). Briefly: Agonist activity at human TLR7/8 expressed in human PBMC cells assessed as induction of INFgamma production at 0.1 to 32 ug/ml incubated for 12 hrs by multiplexed immunoassay. The data set is classed as cell-based. The conditions noted are these: filed as agonist, dose 0.1-32 µg/ml. Put shortly:
as §1

Data set [14] is described as follows: Toxicity in BALB/c mouse implanted with mouse CT26 cells assessed as decrease in body weight at 25 ug, ip administered once a week for 23 days. The conditions noted are these: in vivo, 552 h, dose 25 µg, time 23 day. The format is organism-based. The method in brief: as §2
The target of data set [15] is T1, TLR7 and TLR8 (Homo sapiens). Briefly: Agonist activity at human TLR7/8 expressed in human PBMC cells assessed as induction of IL-1beta production at 0.1 to 32 ug/ml incubated for 12 hrs by multiplexed immunoassay. The data set is classed as cell-based. The conditions noted are these: filed as agonist, dose 0.1-32 µg/ml. The method in brief: as §1
The target is the same in data set [16]. Kind of data set: Agonist activity at human TLR7/8 expressed in human PBMC cells assessed as induction of IL-12 production at 0.1 to 32 ug/ml incubated for 12 hrs by multiplexed immunoassay. The format is cell-based. The conditions noted are these: filed as agonist, dose 0.1-32 µg/ml. Put shortly: as §1
A short description of data set [17]: Toxicity in BALB/c mouse implanted with mouse CT26 cells assessed as decrease in body weight at 25 ug, ip administered once a week in presence of anti-PD-1 antibodies for 23 days. The format is organism-based. The settings on record: in vivo, 552 h, dose 25 µg, time 23 day. The method in brief:
as §2

Sequence of hERG (KCNH2) (Q12809 whole entry): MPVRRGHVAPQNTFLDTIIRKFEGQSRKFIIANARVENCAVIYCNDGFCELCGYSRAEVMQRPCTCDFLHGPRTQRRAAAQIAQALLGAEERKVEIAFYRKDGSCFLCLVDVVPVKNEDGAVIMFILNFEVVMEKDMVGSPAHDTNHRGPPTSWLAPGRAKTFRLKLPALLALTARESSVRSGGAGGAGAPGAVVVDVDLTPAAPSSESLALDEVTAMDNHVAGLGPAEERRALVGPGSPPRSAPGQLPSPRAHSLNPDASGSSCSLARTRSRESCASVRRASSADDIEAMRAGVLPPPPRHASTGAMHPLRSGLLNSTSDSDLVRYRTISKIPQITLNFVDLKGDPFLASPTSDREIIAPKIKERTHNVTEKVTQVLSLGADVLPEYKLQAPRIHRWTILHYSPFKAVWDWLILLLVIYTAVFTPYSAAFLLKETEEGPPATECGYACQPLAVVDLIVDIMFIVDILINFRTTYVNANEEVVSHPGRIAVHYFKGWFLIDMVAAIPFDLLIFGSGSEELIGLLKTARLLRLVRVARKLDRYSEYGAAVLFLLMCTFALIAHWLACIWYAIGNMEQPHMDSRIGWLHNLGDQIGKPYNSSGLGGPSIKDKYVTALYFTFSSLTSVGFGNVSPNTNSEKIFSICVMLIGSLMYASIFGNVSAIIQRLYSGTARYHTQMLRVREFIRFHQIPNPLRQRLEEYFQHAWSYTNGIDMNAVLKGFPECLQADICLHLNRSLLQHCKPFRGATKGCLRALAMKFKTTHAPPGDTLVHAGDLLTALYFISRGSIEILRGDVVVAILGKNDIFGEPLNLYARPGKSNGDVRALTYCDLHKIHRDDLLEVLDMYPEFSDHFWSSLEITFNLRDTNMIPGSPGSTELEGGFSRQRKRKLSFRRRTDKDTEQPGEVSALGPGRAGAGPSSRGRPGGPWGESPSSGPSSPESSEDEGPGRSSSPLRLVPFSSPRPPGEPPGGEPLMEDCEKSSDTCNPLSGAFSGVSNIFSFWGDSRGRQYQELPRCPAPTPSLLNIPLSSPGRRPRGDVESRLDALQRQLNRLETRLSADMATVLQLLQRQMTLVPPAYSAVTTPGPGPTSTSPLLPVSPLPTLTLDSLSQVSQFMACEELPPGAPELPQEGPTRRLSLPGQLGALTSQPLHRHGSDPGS

Consider `CCCCNc1nc(N)nc2ccc(Cc3ccc(CN(C)C)cc3)nc12`, for which the ECmax in data set [1], in data set [3], in [5], in data set [7] and in [8] was 0.1 µg/mL each time. For the same compound, the Activity entry in data set [2] is “Non-Toxic”. In data set [4], at 3 µM the inhibition was 63.2%. Besides, the result in [6], in [9] and in data set [11] was Active. Moreover, the “fold change (FC)” value in [10] is reported as 2.
With `COCCNc1nc(N)nc2ccc(Cc3ccc(CN(C)C)cc3)nc12`, in data set [12], the inhibition of tumour growth (TGI) – broadly, the reduction of tumour growth relative to the control group – was found to be 88.9%. The outcome in data set [13], in data set [15] and in data set [16] was Active. The Activity result in data set [14] and in [17] was “Non-Toxic” in each case.
